According to ChEMBL document CHEMBL1146826, “A novel Pd-catalyzed cyclization reaction of ureas for the synthesis of dihydroquinazolinone p38 kinase inhibitors” (Bioorg Med Chem Lett, 2004):

Tests used:
[1] = biological target: Mitogen-activated protein kinase 14 (Mus musculus, UniProt P47811); assay: Inhibition of murine Mitogen-activated protein kinase p38 alpha
Method in brief: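 Phosphorylated His-tagged murine p38α MAP kinase (10 ng/well) assayed with immobilized GST-ATF-2 as substrate.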

PBMC = assay: Effect on LPS stimulated TNF-alpha release from hPBMCs; format: functional, cell-based; conditions: Homo sapiens
Method in brief: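 Human peripheral blood mononuclear cells incubated with inhibitor, then stimulated with LPS/IFNγ for 3 h; TNFα in supernatants quantified by ELISA.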

Mus musculus = assay: Compound was tested for the inhibition of TNF-alpha release after LPS stimulation in mice at a dose of 30 mg/kg, po; format: functional
Method in brief: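 Mice given compound orally at 30 mg/kg; 1 h after dosing, LPS (20 mg/kg) injected iv. One hour later blood collected and TNFα measured by mouse-specific ELISA.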

Sequence of Mitogen-activated protein kinase 14 (P47811 whole entry): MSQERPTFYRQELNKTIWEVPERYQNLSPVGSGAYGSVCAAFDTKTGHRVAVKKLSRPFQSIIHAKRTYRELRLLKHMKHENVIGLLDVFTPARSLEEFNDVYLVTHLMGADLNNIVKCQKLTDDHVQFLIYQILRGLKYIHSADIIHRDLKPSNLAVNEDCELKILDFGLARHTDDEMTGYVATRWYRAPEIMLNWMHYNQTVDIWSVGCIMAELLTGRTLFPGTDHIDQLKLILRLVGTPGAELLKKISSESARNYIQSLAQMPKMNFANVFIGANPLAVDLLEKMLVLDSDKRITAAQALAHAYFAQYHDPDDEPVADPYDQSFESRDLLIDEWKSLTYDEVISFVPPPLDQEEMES

| IC50 [1] [nM] | SMILES | IC50 (PBMC) [nM] | inhibition in vivo at 30 mg/kg (Mus musculus) [%] |
| --- | --- | --- | --- |
| 470 | O=C1NCc2cc(Sc3ccc(F)cc3F)ccc2N1c1c(Cl)cccc1Cl | 960 |  |
| 8500 | O=C(Nc1ccc2c(c1)CNC(=O)N2c1c(Cl)cccc1Cl)c1ccccc1 | 10000 |  |
| 53 | O=C1NCc2cc(NS(=O)(=O)c3ccccc3)ccc2N1c1c(Cl)cccc1Cl | 140 |  |
| 150 | O=C1NCc2cc(NCc3ccccc3)ccc2N1c1c(Cl)cccc1Cl | 1200 |  |
| 11800 | O=C1NCc2ccccc2N1c1c(Cl)cccc1Cl |  |  |
| 14000 | COc1cc2c(-c3ccccc3)nc(=O)n(C(C)C)c2cc1N1CCOCC1 |  |  |

The remaining lines, values behind:

| SMILES | IC50 [1] [nM] | IC50 (PBMC) [nM] | inhibition in vivo at 30 mg/kg (Mus musculus) [%] |
| --- | --- | --- | --- |
| O=C1NCc2cc(NS(=O)(=O)c3ccccc3Cl)ccc2N1c1c(Cl)cccc1Cl | 180 | 510 |  |
| O=C1NCc2cc(Nc3ccc(F)cc3F)ccc2N1c1c(Cl)cccc1Cl | 380 | 290 |  |
| O=C1NCc2cc(NS(=O)(=O)c3ccc(F)c(Cl)c3)ccc2N1c1c(Cl)cccc1Cl | 34 | 84 |  |
| Cc1ccc(S(=O)(=O)Nc2ccc3c(c2)CNC(=O)N3c2c(Cl)cccc2Cl)cc1 | 1800 | > 10000 |  |
| CN(c1ccc2c(c1)CNC(=O)N2c1c(Cl)cccc1Cl)S(=O)(=O)c1cc(Cl)ccc1Cl | 780 | 1200 |  |
| O=C1NCc2cc(NS(=O)(=O)c3cc(Cl)ccc3O)ccc2N1c1c(Cl)cccc1Cl | 570 |  |  |
| O=C1NCc2cc(NS(=O)(=O)c3cc(Cl)ccc3Cl)ccc2N1c1c(Cl)cccc1Cl | 100 | 390 |  |
| Cc1cc(OCCCN2CCOCC2)cc(C)c1N1C(=O)NCc2cc(NS(=O)(=O)c3ccc(F)c(Cl)c3)ccc21 |  |  | 42 |
